Laboratory results from ChEMBL document CHEMBL5390255, “Expanding the squaramide library as mycobacterial ATP synthase inhibitors: Innovative synthetic pathway and biological evaluation” (Bioorg Med Chem, 2023).
≈ marks a conversion by molar mass, not a printed value. Calls of active or inactive are those of the source. The rule behind the calls is not given here.

Tests used:
[1] = Octanol/water partition coefficient log P of the compound; type: physicochemical
Summary of the method: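 Calculated by Chemaxon as log n-octanol/water partition coefficient, not measured.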

[2] = test system: Mycobacterium tuberculosis; test: Antibacterial activity against Mycobacterium tuberculosis H37Ra assessed as bacterial growth inhibition incubated for 7 days by broth microdilution method; type: functional; settings: time 7 day
Summary of the method: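 H37Ra-Lux luminescent broth microdilution. Cultures in 7H9/OADC/tyloxapol/glycerol at 1x10⁴ RLU/well. 2-fold nine-point dilution from final 100 µM, DMSO ≤0.5%, in triplicate, with bedaquiline reference. Incubated 7 days at 37 °C; luminescence read after n-decanal injection. MIC90 from variable-slope four-parameter nonlinear regression.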

[3] = Cytotoxicity against mouse RAW264.7 cells assessed as reduction of cell viability incubated for 72 hrs by Cell Titer-Glo assay; type: toxicity, cell-based
[4] = test system: Mycobacterium tuberculosis; test: Bactericidal activity against Mycobacterium tuberculosis H37Ra assessed as bacterial growth inhibition incubated for 3 to 4 weeks by broth microdilution method; type: functional; settings: time 3-4 weeks
Summary of the method: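 MBC: same H37Ra-Lux microdilution setup as the MIC assay. At 14 days, 2 µL per condition spotted on 7H11 agar in triplicate, and wells at and one step above MIC fully plated. Colonies counted after 3–4 weeks at 37 °C. MBC is the lowest concentration giving >99% kill.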

[5] = test system: Mycobacterium tuberculosis; test: Anti-mycobacterial activity against Mycobacterium tuberculosis H37Ra infected in mouse RAW264.7 cells at 0.5 to 2 times MIC measured after 72 hrs by time-kill kinetic assay; type: functional, organism-based
Summary of the method: (§1)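 RAW 264.7 macrophages infected with H37Ra-Lux at MOI 10 for 4 h in DMEM with 5% iFBS. Extracellular bacteria were removed with 200 µg/ml amikacin for 1 h, and cells reseeded at 5x10⁴/well. […] Cells were PBS-washed, lysed in 0.1% Triton X-100, and luminescence read with n-decanal at 24, 48 and 72 h.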

[6] = test system: Mycobacterium tuberculosis; test: Anti-mycobacterial activity against Mycobacterium tuberculosis H37Ra infected in mouse RAW264.7 cells at 0.5 times MIC measured after 24 hrs by time-kill kinetic assay; type: functional, organism-based; summary of the method: as §1
[7] = test system: Mycobacterium tuberculosis; test: Anti-mycobacterial activity against Mycobacterium tuberculosis H37Ra.mScarlet+ infected in mouse RAW264.7 cells assessed as reduction in bacterial load at 4 uM incubated for 72 hrs by 488-I Phalloidin/DAPI staining based microscopic analysis relative to control; type: functional; parameters: scale not given: the % may be the effect or the level left
Summary of the method: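 RAW 264.7 cells infected with H37Ra.mScarlet⁺, seeded on coverslips at 5x10⁵ cells/ml, and treated with compound at 0.5% final DMSO; infected cells with 0.5% DMSO as control. At 72 h cells were PBS-washed and fixed in 4% paraformaldehyde. Actin stained with phalloidin 488 (1:1000, 15 min) and nuclei with 1 µg/ml DAPI (5 min). Imaged by fluorescence microscopy at 63x.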

[8] = test system: Mycobacterium tuberculosis; test: Synergistic antibacterial activity against Mycobacterium tuberculosis H37Ra assessed as fractional inhibitory concentration index at 2 times MIC measured after 7 days in presence of clofazimine by checkerboard microdilution assay; type: functional; settings: time 7 day
Summary of the method: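 Checkerboard with H37Ra-Lux, in triplicate. Squaramide 2-fold dilutions from 2x MIC across columns; clofazimine 2-fold dilutions from 2x MIC down rows. Luminescence read at 7 days. FICI calculated as A/MIC A + B/MIC B.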

[9] = test system: Mycobacterium tuberculosis; test: Anti-mycobacterial activity against Mycobacterium tuberculosis H37Ra infected in mouse RAW264.7 cells at 0.5 to 2 times MIC measured after 24 hrs by time-kill kinetic assay; type: functional, organism-based; summary of the method: as §1
[10] = Stability of compound; type: physicochemical
[11] = test system: Mycobacterium tuberculosis; test: Antibacterial activity against wild type Mycobacterium tuberculosis H37Ra incubated for 7 days by resazurin staining based microtiter assay; type: functional; settings: 168 h, time 7 day
Summary of the method: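 Resazurin microtiter assay on H37Ra atpB K179N mutants and wild type, using exponential cultures diluted to OD 0.02. 3-fold serial dilution from 10 µM (0.002–10 µM), in triplicate. After 7 days, 0.02% resazurin added for 24 h, then fluorescence read (ex 530/em 590 nm). MIC taken from four-parameter variable-slope nonlinear regression.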

[12] = test system: Mycobacterium tuberculosis; test: Antibacterial activity against Mycobacterium tuberculosis H37Rv assessed as bacterial growth inhibition by resazurin staining based broth micro-dilution assay; type: functional
ATP synthase = test: Inhibition of Mycobacterium tuberculosis H37Rv ATP synthase by luminometer analysis; type: protein-complex assay
[13] = Selectivity index, ratio of MIC for antibacterial activity against Mycobacterium tuberculosis H37Rv to the IC50 for inhibition of Mycobacterium tuberculosis H37Rv ATP synthase; type: toxicity
[14] = Mycobacterium tuberculosis, H37Ra, 168 h, read-out: MIC
[15] = Mycobacterium tuberculosis, H37Ra, read-out: MBC

SMILES	logP [1]	MIC [2, 14] [µM]	CC50 at 72 h [3] [µM]	also measured
O=c1c(NCc2ccccn2)c(N2CCNCC2)c1=O	-0.21	> 64	> 64	–
O=c1c(NCc2ccccn2)c(N2CCCCC2)c1=O	1.18	> 64	> 64	–
CCCNc1c(NCc2ccccn2)c(=O)c1=O	0.82	> 64	> 64	–
Cc1ccc2oc(Nc3c(NCc4ccccn4)c(=O)c3=O)nc2c1	2.13	> 64	> 64	–
O=c1c(NCc2ccccn2)c(NC2CCCCCCC2)c1=O	2.63	> 64	> 64	–
O=c1c(NCc2ccccn2)c(-c2ccc(N3CCCCC3)cc2)c1=O	3.29	2.56 (≈ 0.889 µg/mL)	> 64	MBC [4, 15]: 1.2 µM (≈ 0.417 µg/mL); Activity [5]: inactive; Activity [6]: Active; Activity [7]: 80%; fractional inhibitory concentration index (FICI) [8]: 0.29
O=c1c(NCc2ccccn2)c(-c2ccc(N3CCNCC3)cc2)c1=O	1.91	19.9 (≈ 6.93 µg/mL)	> 64	MBC [4, 15]: 64 µM (≈ 22.3 µg/mL)
O=c1c(NCc2ccccn2)c(N2CCN(c3ccccc3)CC2)c1=O	2.06	> 64	26.2	–
O=c1c(NCc2ccccn2)c(Nc2nc3ccc(Cl)cc3o2)c1=O	2.22	> 64	> 64	–
CC/C(=C(\c1ccccc1)c1ccc(OCCN(C)C)cc1)c1ccccc1 [TAMOXIFEN]	–	–	5.03	–
O=c1c(NCc2ccccn2)c(Nc2ccccc2)c1=O	1.58	15.1 (≈ 4.23 µg/mL)	> 64	–
COc1ccc(-c2c(NCc3ccccn3)c(=O)c2=O)cc1	2.18	6.59 (≈ 1.94 µg/mL)	> 64	MBC [4, 15]: 8 µM (≈ 2.35 µg/mL); Activity [9]: inactive; Activity [5]: inactive; fractional inhibitory concentration index (FICI) [8]: 0.63
O=c1c(NCc2ccccn2)c(NC2CCCCC2)c1=O	1.74	> 64	> 64	–
O=c1c(NCc2ccccn2)c(N2CCOCC2)c1=O	0.11	> 64	> 64	–
O=c1c(NCc2ccccn2)c(-c2ccc(F)cc2)c1=O	2.48	14.9 (≈ 4.21 µg/mL)	> 64	MBC [4, 15]: > 100 µM
O=c1c(NCc2ccccn2)c(-c2ccc(N3CCSCC3)cc2)c1=O	2.8	0.9 (≈ 0.329 µg/mL)	> 64	MBC [4, 15]: 1.2 µM (≈ 0.439 µg/mL); Activity [5]: inactive; fractional inhibitory concentration index (FICI) [8]: 0.48; Stability [10]: Unstable

SMILES	logP [1]	MIC [2, 14] [µM]	CC50 at 72 h [3] [µM]	also measured
O=c1c(NCc2ccccn2)c(Nc2cc(C3CC3)n[nH]2)c1=O	0.89	> 64	> 64	–
O=c1c(NCCCBr)c(NCc2ccccn2)c1=O	0.85	> 64	> 64	–
O=c1c(NCc2ccccn2)c(Nc2nc3ccccc3o2)c1=O	1.61	> 64	> 64	–
COc1nc2ccc(Br)cc2cc1[C@@H](c1ccccc1)[C@@](O)(CCN(C)C)c1cccc2ccccc12 [BEDAQUILINE]	–	0.05 (≈ 0.0278 µg/mL)	–	MBC [4, 15]: 0.03 µM (≈ 0.0167 µg/mL); MIC [11]: 0.1 µM (≈ 0.0556 µg/mL)
C#CCNc1c(NCc2ccccn2)c(=O)c1=O	0.17	> 64	> 64	–
O=c1c(NCc2ccccn2)c(Nc2nc3ccc([N+](=O)[O-])cc3o2)c1=O	1.55	> 64	> 64	–
O=c1c(NCc2ccccc2)c(NCc2ccccn2)c1=O	1.67	> 64	> 64	–
CCCCCCNc1c(NCc2ccccn2)c(=O)c1=O	2.16	> 64	> 64	–
COc1ccc(/C=C2/S/C(=N/N=C/c3ccccc3O)NC2=O)cc1	–	–	–	MIC90 ([12]; Mycobacterium tuberculosis, H37Rv): 0.5 mg/L (≈ 1.41 µM)
O=c1c(NCc2ccccn2)c(-c2ccc(C3CCCCC3)cc2)c1=O	4.45	> 64	> 64	–
O=c1c(NCc2ccccn2)c(Nc2nc3cc([N+](=O)[O-])ccc3o2)c1=O	1.55	> 64	> 64	–
O=c1c(NCc2ccccn2)c(-c2ccc(N3CCOCC3)cc2)c1=O	–	–	> 64	MIC [12]: 0.5 µM (≈ 0.175 µg/mL); IC50 (ATP synthase): 0.03 µM; Selectivity Index [13]: > 1000; MIC [2]: 0.77 µM (≈ 0.269 µg/mL); MBC [4]: 0.4 µM (≈ 0.14 µg/mL); Activity [5]: inactive; fractional inhibitory concentration index (FICI) [8]: 0.37
O=c1c(NCc2ccccn2)c(Nc2nc3cc(Cl)ccc3o2)c1=O	2.22	> 64	> 64	–
Cc1ccc2nc(Nc3c(NCc4ccccn4)c(=O)c3=O)oc2c1	2.13	> 64	> 64	–
O=c1c(NCc2ccccn2)c(N2CCC(c3ccccc3)CC2)c1=O	2.6	> 64	7.47	–
O=c1c(NCc2ccccn2)c(-c2ccc(C3CCNCC3)cc2)c1=O	2.44	> 64	> 64	–
